Experimental data reported in ChEMBL document CHEMBL2331531, “Synthesis and biological evaluation of urea derivatives as highly potent and selective rho kinase inhibitors” (J Med Chem, 2013).
pIC50: −log10 of the molar value.

Columns and labels:
[1] = Volume of distribution in Sprague-Dawley rat at 1 mg/kg, iv by LC-MS/MS analysis; assay type: ADME, organism-based; parameters: dose 1 mg/kg, route intravenous; settings: in vivo
CYP2D6 = CYP2D6 (Homo sapiens, UniProt P10635); assay: Inhibition of CYP2D6 (unknown origin)-mediated bufuralol hydroxylation to 4'-Hydroxybufuralol at 10 uM relative to control; assay type: ADME; settings: probe bufuralol
[2] = Inhibition of ROCK-mediated myosin light chain bisphosphorylation in rat A7R5 cells after 1 hr by fluorescence assay in presence of L-alpha-lysophosphatidic acid; assay type: cell-based
Summary of the method: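 A7r5 cells in 20% FBS DMEM, plated 5000/well overnight, serum-starved 4 h in 0.05% FBS DMEM; compound 13333 nM to 18 nM final for 1 h, then 10 μM LPA 10 min; fixed, permeabilized, anti-ppMLC plus IR800 secondary; infrared scan, ppMLC signal normalized to TO-PRO-3 nuclear signal. IC50 as mean of two or more experiments.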

[3] = Half life in human liver microsomes; assay type: ADME, Microsome
CYP3A4 = CYP3A4 (Homo sapiens, UniProt P08684); assay: Inhibition of CYP3A4 (unknown origin)-mediated midazolam hydroxylation to 1'-Hydroxymidazolam at 10 uM relative to control; assay type: ADME; settings: probe midazolam
[4] = molecular target: Rho-associated protein kinase 1 (Homo sapiens, UniProt Q13464); assay: Inhibition of ROCK1 (unknown origin) after 4 hrs by HTRF assay
[5] = molecular target: Rho-associated protein kinase 2 (Homo sapiens, UniProt O75116); assay: Inhibition of ROCK2 (unknown origin) after 4 hrs by HTRF assay
CYP2C9 = CYP2C9 (Homo sapiens, UniProt P11712); assay: Inhibition of CYP2C9 (unknown origin)-mediated tolbutamide hydroxylation to hydroxy tolbutamide at 10 uM relative to control; assay type: ADME; settings: probe tolbutamide
Rattus norvegicus = assay: (§1) AUC in Sprague-Dawley rat at 1 mg/kg, iv by LC-MS/MS analysis; assay type: ADME, organism-based, Plasma; parameters: dose 1 mg/kg, route intravenous; settings: in vivo
[6] = Cmax in Sprague-Dawley rat at 1 mg/kg, iv by LC-MS/MS analysis; assay type: ADME, organism-based; parameters: dose 1 mg/kg, route intravenous; settings: in vivo
CYP1A2 = molecular target: T1, CYP1A2 (Homo sapiens, UniProt P05177); assay: Inhibition of CYP1A2 (unknown origin)-mediated phenaceten demethylation to acetaminophen at 10 uM relative to control; assay type: ADME; settings: probe phenacetin (printed: phenaceten)
T1 sequence (P05177 whole entry): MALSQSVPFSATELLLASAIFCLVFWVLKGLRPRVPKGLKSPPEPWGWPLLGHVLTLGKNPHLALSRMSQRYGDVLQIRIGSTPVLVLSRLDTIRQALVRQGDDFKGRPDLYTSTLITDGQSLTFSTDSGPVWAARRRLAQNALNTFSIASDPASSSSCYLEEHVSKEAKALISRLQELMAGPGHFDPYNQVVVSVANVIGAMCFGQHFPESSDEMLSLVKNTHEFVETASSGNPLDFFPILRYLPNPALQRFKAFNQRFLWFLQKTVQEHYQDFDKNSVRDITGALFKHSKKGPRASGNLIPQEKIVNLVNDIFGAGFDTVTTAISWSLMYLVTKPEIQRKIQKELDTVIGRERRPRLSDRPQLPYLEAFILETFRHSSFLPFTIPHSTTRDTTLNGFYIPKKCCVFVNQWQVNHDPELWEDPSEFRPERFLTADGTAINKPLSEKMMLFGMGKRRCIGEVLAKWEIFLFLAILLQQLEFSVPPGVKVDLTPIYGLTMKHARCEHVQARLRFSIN

[7] = Oral bioavailability in Sprague-Dawley rat at 2 mg/kg by LC-MS/MS analysis; assay type: ADME, organism-based; settings: in vivo
[8] = Half life in Sprague-Dawley rat at 1 mg/kg, iv by LC-MS/MS analysis; assay type: ADME, organism-based; parameters: dose 1 mg/kg, route intravenous; settings: in vivo
[9] = Inhibition of PKA (unknown origin) after 70 mins by luminescence assay; parameters: species or system Homo sapiens
[10] = Clearance in Sprague-Dawley rat at 1 mg/kg, iv by LC-MS/MS analysis; assay type: ADME, organism-based; parameters: dose 1 mg/kg, route intravenous; settings: in vivo
MAP kinase p38 = MAP kinase p38 (Homo sapiens, UniProt O15264+Q15759+Q16539+P53778); assay: Inhibition of p38 (unknown origin) using biotinylated Flag-ATF2 as substrate after 30 mins by HTRF assay; assay type: protein assay
[11] = as §1; assay type: ADME, organism-based, Plasma; parameters: dose 1 mg/kg, route intravenous; settings: Sprague-Dawley, plasma
[12] = molecular target: Mitogen-activated protein kinase 10 (Homo sapiens, UniProt P53779); assay: Inhibition of JNK3 alpha1 (unknown origin) using biotinylated Flag-ATF2 as substrate after 15 mins by HTRF assay
[13] = molecular target: Serine/threonine-protein kinase MRCK alpha (Homo sapiens, UniProt Q5VT25); assay: Inhibition of MRCKalpha (unknown origin) using LCD-AKRRRRLSSLRA-NH2 as substrate after 75 mins by luminescence assay in presence of [33P]ATP
[14] = Aqueous solubility in potassium phosphate buffer at pH 5.5 after 24 hrs by HPLC analysis; assay type: physicochemical; settings: pH 5.5, 24 h
Cytochrome P450 3A4 = Cytochrome P450 3A4 (Homo sapiens, UniProt P08684); assay: Inhibition of CYP3A4 (unknown origin)-mediated midazolam hydroxylation to 1'-Hydroxymidazolam; assay type: ADME
Cytochrome P450 1A2 = molecular target: T2, Cytochrome P450 1A2 (Homo sapiens, UniProt P05177); assay: Inhibition of CYP1A2 (unknown origin)-mediated phenaceten demethylation to acetaminophen; assay type: ADME
T2 sequence (P05177 whole entry): T1 sequence (P05177 whole entry)

Cytochrome P450 2D6 = Cytochrome P450 2D6 (Homo sapiens, UniProt P10635); assay: Inhibition of CYP2D6 (unknown origin)-mediated bufuralol hydroxylation to 4'-Hydroxybufuralol; assay type: ADME
Cytochrome P450 2C9 = Cytochrome P450 2C9 (Homo sapiens, UniProt P11712); assay: Inhibition of CYP2C9 (unknown origin)-mediated tolbutamide hydroxylation to hydroxy tolbutamide; assay type: ADME

Rho-associated protein kinase 2, sequence (O75116 whole entry): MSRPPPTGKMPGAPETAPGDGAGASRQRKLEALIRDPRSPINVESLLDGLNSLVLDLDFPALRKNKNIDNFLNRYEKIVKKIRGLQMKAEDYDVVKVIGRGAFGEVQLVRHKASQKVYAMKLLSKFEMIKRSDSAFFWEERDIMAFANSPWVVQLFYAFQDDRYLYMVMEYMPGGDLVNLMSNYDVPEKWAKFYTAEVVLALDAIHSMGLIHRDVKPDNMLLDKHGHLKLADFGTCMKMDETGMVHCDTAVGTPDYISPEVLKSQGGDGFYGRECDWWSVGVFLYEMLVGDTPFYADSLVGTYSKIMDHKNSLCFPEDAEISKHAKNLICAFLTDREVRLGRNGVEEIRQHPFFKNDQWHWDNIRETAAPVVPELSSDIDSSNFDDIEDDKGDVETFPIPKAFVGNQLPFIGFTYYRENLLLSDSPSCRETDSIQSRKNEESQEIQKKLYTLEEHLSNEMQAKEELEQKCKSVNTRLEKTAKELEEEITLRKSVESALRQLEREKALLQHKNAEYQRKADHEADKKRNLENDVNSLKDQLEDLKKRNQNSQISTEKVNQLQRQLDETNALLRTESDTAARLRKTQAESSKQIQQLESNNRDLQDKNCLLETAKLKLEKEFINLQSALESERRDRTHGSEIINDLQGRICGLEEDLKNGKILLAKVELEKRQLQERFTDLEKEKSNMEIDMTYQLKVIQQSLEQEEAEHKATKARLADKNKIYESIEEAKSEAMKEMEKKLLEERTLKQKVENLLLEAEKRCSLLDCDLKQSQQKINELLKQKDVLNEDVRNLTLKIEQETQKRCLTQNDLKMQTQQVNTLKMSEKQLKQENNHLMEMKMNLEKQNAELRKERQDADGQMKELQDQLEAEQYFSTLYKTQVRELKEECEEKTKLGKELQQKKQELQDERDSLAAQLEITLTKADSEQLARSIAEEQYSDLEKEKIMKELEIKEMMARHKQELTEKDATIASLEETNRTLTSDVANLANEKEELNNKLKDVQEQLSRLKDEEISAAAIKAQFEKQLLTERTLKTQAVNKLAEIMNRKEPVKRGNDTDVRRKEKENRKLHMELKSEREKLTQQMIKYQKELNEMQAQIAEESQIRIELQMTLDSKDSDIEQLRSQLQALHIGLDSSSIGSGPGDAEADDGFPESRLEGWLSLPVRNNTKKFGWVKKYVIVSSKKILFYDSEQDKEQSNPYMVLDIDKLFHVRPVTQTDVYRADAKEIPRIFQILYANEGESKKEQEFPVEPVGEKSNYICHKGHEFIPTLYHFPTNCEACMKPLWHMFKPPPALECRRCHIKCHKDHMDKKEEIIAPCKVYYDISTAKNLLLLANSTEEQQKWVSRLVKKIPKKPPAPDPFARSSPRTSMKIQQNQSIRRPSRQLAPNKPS
Serine/threonine-protein kinase MRCK alpha, sequence (Q5VT25 whole entry): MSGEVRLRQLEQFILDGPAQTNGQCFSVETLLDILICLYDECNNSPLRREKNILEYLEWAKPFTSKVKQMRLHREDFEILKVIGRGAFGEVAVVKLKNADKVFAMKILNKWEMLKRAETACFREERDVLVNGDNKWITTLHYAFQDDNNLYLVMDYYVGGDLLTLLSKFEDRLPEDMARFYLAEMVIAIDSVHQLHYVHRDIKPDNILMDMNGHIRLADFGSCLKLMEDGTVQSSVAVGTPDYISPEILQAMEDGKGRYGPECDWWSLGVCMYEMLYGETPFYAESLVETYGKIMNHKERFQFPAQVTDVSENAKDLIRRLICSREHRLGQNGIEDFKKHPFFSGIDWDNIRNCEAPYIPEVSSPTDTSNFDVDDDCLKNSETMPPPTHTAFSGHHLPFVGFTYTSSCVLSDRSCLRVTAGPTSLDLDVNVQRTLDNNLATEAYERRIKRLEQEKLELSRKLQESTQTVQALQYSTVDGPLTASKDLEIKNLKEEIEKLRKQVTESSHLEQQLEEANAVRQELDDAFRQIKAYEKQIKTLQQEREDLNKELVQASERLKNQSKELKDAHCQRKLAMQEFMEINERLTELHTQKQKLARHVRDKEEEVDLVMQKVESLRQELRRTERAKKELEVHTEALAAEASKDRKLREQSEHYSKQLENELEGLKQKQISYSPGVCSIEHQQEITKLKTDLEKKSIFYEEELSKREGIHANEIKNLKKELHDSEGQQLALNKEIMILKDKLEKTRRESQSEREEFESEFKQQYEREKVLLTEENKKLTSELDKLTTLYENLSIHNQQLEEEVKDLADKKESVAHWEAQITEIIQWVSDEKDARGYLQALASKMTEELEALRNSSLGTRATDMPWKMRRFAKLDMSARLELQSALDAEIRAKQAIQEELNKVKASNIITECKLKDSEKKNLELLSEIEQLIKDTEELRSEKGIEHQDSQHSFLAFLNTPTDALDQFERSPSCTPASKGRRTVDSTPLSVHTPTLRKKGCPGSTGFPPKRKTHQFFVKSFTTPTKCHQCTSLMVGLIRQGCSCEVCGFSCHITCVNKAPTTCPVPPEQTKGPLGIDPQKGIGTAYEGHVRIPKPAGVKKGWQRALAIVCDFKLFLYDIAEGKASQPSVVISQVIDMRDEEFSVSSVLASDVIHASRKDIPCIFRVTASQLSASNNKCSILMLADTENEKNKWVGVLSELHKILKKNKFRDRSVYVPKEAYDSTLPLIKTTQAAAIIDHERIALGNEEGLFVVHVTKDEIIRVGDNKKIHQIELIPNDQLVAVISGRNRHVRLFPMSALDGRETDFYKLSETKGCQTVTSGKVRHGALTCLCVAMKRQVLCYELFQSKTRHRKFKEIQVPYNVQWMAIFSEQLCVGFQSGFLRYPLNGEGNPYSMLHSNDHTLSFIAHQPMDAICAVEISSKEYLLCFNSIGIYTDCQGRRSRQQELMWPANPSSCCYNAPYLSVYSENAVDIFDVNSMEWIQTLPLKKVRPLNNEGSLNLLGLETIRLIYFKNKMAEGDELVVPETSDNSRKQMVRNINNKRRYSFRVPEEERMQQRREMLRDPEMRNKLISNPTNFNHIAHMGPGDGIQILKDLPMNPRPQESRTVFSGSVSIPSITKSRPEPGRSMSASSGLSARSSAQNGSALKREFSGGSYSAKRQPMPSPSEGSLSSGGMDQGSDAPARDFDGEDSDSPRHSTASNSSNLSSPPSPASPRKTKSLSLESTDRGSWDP
CYP2D6, sequence (P10635 whole entry): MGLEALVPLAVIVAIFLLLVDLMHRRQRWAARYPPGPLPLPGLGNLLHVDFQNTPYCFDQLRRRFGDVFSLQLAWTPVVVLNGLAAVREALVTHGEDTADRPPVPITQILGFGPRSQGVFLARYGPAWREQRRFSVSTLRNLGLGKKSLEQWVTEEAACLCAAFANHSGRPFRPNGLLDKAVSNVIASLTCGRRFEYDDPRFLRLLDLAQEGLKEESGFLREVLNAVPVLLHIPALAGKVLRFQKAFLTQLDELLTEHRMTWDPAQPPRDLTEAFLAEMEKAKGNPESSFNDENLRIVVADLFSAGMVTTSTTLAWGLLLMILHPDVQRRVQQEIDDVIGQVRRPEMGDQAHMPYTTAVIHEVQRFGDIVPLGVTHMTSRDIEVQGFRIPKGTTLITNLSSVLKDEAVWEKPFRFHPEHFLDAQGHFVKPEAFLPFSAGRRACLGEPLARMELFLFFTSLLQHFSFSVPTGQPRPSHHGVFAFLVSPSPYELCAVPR
Cytochrome P450 2D6, sequence (P10635 whole entry): as above
Rho-associated protein kinase 1, sequence (Q13464 whole entry): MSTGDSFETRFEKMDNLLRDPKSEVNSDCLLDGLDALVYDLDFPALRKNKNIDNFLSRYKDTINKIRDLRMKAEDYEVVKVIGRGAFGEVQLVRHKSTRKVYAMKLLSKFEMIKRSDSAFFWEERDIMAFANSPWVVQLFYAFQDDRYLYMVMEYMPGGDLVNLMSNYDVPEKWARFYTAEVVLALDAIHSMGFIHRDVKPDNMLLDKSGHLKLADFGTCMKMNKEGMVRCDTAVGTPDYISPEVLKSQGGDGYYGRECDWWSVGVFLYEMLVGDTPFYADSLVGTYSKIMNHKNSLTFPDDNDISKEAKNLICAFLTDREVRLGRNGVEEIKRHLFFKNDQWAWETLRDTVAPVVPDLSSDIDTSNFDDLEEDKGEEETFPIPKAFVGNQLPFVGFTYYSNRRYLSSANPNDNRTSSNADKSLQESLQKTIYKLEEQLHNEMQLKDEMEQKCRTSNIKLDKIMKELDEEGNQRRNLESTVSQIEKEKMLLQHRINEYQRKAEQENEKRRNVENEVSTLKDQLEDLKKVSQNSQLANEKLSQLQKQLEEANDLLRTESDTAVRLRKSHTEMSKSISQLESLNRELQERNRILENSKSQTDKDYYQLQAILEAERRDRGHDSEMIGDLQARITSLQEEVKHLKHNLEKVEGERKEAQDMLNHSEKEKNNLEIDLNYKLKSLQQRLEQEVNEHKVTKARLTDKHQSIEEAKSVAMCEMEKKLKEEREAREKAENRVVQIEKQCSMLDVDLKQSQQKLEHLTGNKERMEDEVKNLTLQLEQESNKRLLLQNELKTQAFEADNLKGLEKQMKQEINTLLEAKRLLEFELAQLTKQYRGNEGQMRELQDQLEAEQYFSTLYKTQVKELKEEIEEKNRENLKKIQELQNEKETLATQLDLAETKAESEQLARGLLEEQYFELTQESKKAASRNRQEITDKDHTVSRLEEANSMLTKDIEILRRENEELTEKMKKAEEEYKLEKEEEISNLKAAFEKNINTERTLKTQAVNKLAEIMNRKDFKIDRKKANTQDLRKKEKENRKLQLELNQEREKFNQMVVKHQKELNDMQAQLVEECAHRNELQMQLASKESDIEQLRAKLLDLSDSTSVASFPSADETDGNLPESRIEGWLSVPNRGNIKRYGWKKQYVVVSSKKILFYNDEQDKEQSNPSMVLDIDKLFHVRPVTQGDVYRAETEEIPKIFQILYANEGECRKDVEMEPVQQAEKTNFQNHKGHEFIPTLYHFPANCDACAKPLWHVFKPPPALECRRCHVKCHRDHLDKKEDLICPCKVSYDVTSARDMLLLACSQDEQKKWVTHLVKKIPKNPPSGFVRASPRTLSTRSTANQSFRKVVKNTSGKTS

Row | SMILES | Vd [1] | inhibition at 10 µM (CYP2D6) | pIC50 [2] | half-life [3] | inhibition at 10 µM (CYP3A4) | pIC50 [4] | pIC50 [5] | inhibition at 10 µM (CYP2C9) | Cmax [6] | inhibition at 10 µM (CYP1A2) | bioavailability [7] | half-life [8] | pIC50 [9] | clearance [10] | IC50 (MAP kinase p38) | AUC [11] | pIC50 [12] | pIC50 [13] | solubility [14] | pIC50 (Cytochrome P450 3A4) | also measured
1 | O=C(Nc1ccc(-c2cn[nH]c2)cc1)N(CCO)Cc1ccccc1 | 1.9 L/kg | 29% | 7.23 | > 2 h | 15% | 7.48 | 7.92 | 93% | 1100 nM | 9% | 46% | 1.9 h | 6.21 |  |  |  |  |  |  |  | AUC (Rattus norvegicus): 3.6 µM·h
2 | O=C(Nc1ccc(-c2cn[nH]c2)cc1)NC(CCO)c1cccc(F)c1 (stereo not drawn) | 0.7 L/kg | 41% | 7.49 | > 2 h | 23% | 8.00 | 8.70 | 71% | 9200 nM | -2% | 28% | 2.1 h | 6.24 | 4.9 mL/min/kg | > 20000 nM | 9.5 µM·h | < 4.70 | 5.19 |  |  | 
3 | CCN(Cc1cccc(OC)c1)C(=O)Nc1ccc(-c2cn[nH]c2)cc1O[C@H]1CCN(C)C1 | 2.6 L/kg | 83% |  |  | 53% | 8.40 | 9.00 | 65% | 1100 nM | 9% | 11% | 1 h | 5.17 | 30 mL/min/kg | > 20000 nM | 1.3 µM·h | < 4.70 | 5.81 | soluble |  | 
4 | COc1cccc(CN(CCO)C(=O)Nc2ccc(-c3cn[nH]c3)cc2)c1 | 1 L/kg | 38% | 7.72 | 0.4 h | 37% | 8.22 | 9.00 | 95% | 3800 nM | -23% | 51% | 1.6 h | 5.52 | 11.2 mL/min/kg | > 20000 nM | 4.2 µM·h | < 4.70 | 5.37 |  | 4.46 | pIC50 (Cytochrome P450 1A2): < 4.00; pIC50 (Cytochrome P450 2D6): 4.40; pIC50 (Cytochrome P450 2C9): 5.70
5 | COc1cccc(CN(CCN(C)C)C(=O)Nc2ccc(-c3cn[nH]c3)cc2)c1 | 14 L/kg | 85% | 8.40 | 0.567 h | 34% | 8.22 | 9.00 | 35% | 330 nM | -29% | 10% | 1 h | 6.34 | 176 mL/min/kg | > 20000 nM | 0.2 µM·h | < 4.70 | 5.06 | soluble | 4.10 | pIC50 (Cytochrome P450 1A2): < 4.00; pIC50 (Cytochrome P450 2D6): 5.52; pIC50 (Cytochrome P450 2C9): 4.52
6 | COc1cccc(CN(CCN2CCCC2)C(=O)Nc2ccc(-c3cn[nH]c3)cc2)c1 | 4.4 L/kg | 88% | 8.22 | 0.417 h | 34% | 7.89 | 8.52 | 24% | 480 nM | 0% | 0% | 1 h | 6.27 | 71 mL/min/kg | > 20000 nM | 0.6 µM·h | < 4.70 |  | soluble |  | 
7 | COc1cccc(CN(C)C(=O)Nc2ccc(-c3cn[nH]c3)cc2)c1 | 1.1 L/kg | 45% |  | 0.383 h | 27% | 8.40 | 9.00 | 96% | 2600 nM | 9% | 48% | 1 h | 5.74 | 9.4 mL/min/kg | > 20000 nM | 5.9 µM·h | < 4.70 | 5.73 |  | < 4.00 | pIC50 (Cytochrome P450 1A2): < 4.00; pIC50 (Cytochrome P450 2D6): < 4.00; pIC50 (Cytochrome P450 2C9): 6.22
